Reference: ChEMBL document CHEMBL2385076, “Discovery of 2-((1H-benzo[d]imidazol-1-yl)methyl)-4H-pyrido[1,2-a]pyrimidin-4-ones as novel PKM2 activators” (Bioorg Med Chem Lett, 2013)
In brackets after ≈: the same amount, converted by molar mass. Activity calls are given as the source filed them. No cut-off for these calls is given here.

Key:
[1] = biological target: Rho-associated protein kinase 1 (Homo sapiens) (UniProt Q13464); experiment: Inhibition of ROCK1 (unknown origin)
[2] = biological target: Serine/threonine-protein kinase 26 (Homo sapiens) (UniProt Q9P289); experiment: Inhibition of MST4 (unknown origin)
Rattus norvegicus = species on record: Rattus norvegicus; experiment: Binding affinity to central-type benzodiazepine receptor in rat cerebral cortex; assay type: tissue-based
SNU-182 = experiment: Antiproliferative activity against human SNU182 cells at 10 uM after 5 days; assay type: functional, cell-based
In short: (§1)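 Cells plated in Optimem-GlutaMax medium and cultured overnight before exposure to 10 µM compound. Viability measured with CytoTox-Glo after 5 days of treatment.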

Pyruvate kinase PKM [3] = biological target: T1, Pyruvate kinase PKM (Homo sapiens, UniProt P14618); experiment: Activation of PKM2 in human Snu182 cells assessed as oxygen consumption rate at 10 uM after 18 hrs; assay type: cell-based
In short: (§2)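 Snu182 cells seeded at 12k/well in RPMI with 10% FBS and 2 mM glutamine, cultured overnight, then given 10 µM compound for 18 h at 37°C, 5% CO2. Medium switched to XF DMEM with 5 mM glucose plus 10 µM compound; OCR and ECAR measured on a Seahorse XF96 analyzer.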
Target sequence in this assay (P14618 2-531 limits assumed): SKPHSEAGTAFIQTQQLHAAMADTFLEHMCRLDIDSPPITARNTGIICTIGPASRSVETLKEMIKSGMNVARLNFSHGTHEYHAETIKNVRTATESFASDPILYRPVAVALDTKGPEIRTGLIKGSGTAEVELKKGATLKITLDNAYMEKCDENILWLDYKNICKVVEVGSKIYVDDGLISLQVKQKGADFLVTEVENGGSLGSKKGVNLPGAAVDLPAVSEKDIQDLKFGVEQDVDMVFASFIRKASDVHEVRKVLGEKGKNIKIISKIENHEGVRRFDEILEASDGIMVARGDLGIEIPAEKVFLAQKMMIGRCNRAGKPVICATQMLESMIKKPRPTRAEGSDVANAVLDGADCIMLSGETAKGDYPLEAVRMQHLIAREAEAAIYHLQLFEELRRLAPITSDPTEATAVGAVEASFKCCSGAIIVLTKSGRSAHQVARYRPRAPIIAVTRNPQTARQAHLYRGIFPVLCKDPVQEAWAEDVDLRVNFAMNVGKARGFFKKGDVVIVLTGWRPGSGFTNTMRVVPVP

[4] = biological target: High affinity nerve growth factor receptor (Homo sapiens) (UniProt P04629); experiment: Inhibition of NTRK1 (unknown origin)
[5] = biological target: Protein kinase C beta type (Homo sapiens) (UniProt P05771); experiment: Inhibition of PRKCB2 (unknown origin)
[6] = biological target: Tyrosine-protein kinase ABL1 (Homo sapiens) (UniProt P00519); experiment: Inhibition of ABL1 (unknown origin)
[7] = biological target: Mitogen-activated protein kinase kinase kinase kinase 4 (Homo sapiens) (UniProt O95819); experiment: Inhibition of MAP4K4 (unknown origin)
[8] = Intrinsic clearance in human liver microsomes; assay type: ADME, Microsome; conditions: read-out: CLH
[9] = biological target: Phosphatidylinositol 4-phosphate 3-kinase C2 domain-containing subunit alpha (Homo sapiens) (UniProt O00443); experiment: Inhibition of PIK3C2A (unknown origin)
[10] = biological target: Tyrosine-protein kinase Lck (Homo sapiens) (UniProt P06239); experiment: Inhibition of LCK (unknown origin)
[11] = biological target: Mu-type opioid receptor (Homo sapiens) (UniProt P35372); experiment: Binding affinity to human mu opioid receptor by radioligand binding assay
In short: (§3)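 CEREP panel binding measured by displacement of an agonist radioligand.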

[12] = biological target: Serine/threonine-protein kinase MARK1 (Homo sapiens) (UniProt Q9P0L2); experiment: Inhibition of MARK1 (unknown origin)
HuH-1 (human) = experiment: Antiproliferative activity against human HuH1 cells at 10 uM after 5 days
[13] = biological target: Epidermal growth factor receptor (Homo sapiens) (UniProt P00533); experiment: Inhibition of EGFR (unknown origin)
[14] = Passive permeability from apical to basolateral side of dog RRCK cells; assay type: ADME, cell-based, Canis lupus familiaris, MDCKII-LE; conditions: MDCK, read-out: permeability
[15] = biological target: Muscarinic acetylcholine receptor M1 (Homo sapiens) (UniProt P11229); experiment: Binding affinity to human muscarinic M1 receptor by radioligand binding assay
In short: (§4)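 CEREP panel binding measured by displacement of an antagonist radioligand.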

[16] = biological target: Tyrosine-protein kinase BTK (Homo sapiens) (UniProt Q06187); experiment: Inhibition of BTK (unknown origin)
[17] = biological target: Angiopoietin-1 receptor (Homo sapiens) (UniProt Q02763); experiment: Inhibition of Tie2 (unknown origin)
Pyruvate kinase PKM [18] = biological target: T1, Pyruvate kinase PKM; experiment: Activation of PKM2 in human Huh7 cells assessed as production of pyruvate and ATP by fluorescence assay; assay type: cell-based, Huh-7
In short: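 Huh7 hepatocellular carcinoma cells were treated with compound and lysed, and the lysate was given PEP and ADP. The pyruvate formed was oxidized by pyruvate oxidase, and the fluorescence, proportional to pyruvate, was read as cellular pyruvate kinase activity.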

[19] = biological target: Sodium-dependent dopamine transporter (Homo sapiens) (UniProt Q01959); experiment: Binding affinity to human dopamine transporter by radioligand binding assay; in short: as §4
[20] = biological target: MAP kinase-activated protein kinase 2 (Homo sapiens) (UniProt P49137); experiment: Inhibition of MAPKAPK2 (unknown origin)
[21] = biological target: Cannabinoid receptor 1 (Homo sapiens) (UniProt P21554); experiment: Binding affinity to cannabinoid CB1 receptor (unknown origin)
HT-29 = experiment: Antiproliferative activity against human HT-29 cells at 10 uM after 5 days; assay type: functional; conditions: HT-29, 120 h; in short: as §1
[22] = biological target: Insulin receptor (Homo sapiens) (UniProt P06213); experiment: Inhibition of INSR (unknown origin)
[23] = biological target: cAMP-dependent protein kinase catalytic subunit alpha (Homo sapiens) (UniProt P17612); experiment: Inhibition of PRKACA (unknown origin)
SNU-449 = experiment: Antiproliferative activity against human SNU449 cells at 10 uM after 5 days; assay type: functional, cell-based; in short: as §1
[24] = biological target: cGMP-inhibited 3',5'-cyclic phosphodiesterase 3B (Homo sapiens) (UniProt Q13370); experiment: Binding affinity to human PDE3B
[25] = biological target: Sodium-dependent noradrenaline transporter (Homo sapiens) (UniProt P23975); experiment: Binding affinity to human norepinephrine transporter by radioligand binding assay; in short: as §4
Pyruvate kinase PKM [26] = biological target: T1, Pyruvate kinase PKM; experiment: Activation of PKM2 in human Snu182 cells assessed as extracellular acidification rate at 10 uM after 18 hrs; assay type: cell-based; in short: as §2
Target sequence in this assay (P14618 2-531 limits assumed): as above

[27] = Kinetic solubility of the compound at pH 7.4; assay type: physicochemical; conditions: buffer, read-out: Kinetic_solubility
[28] = biological target: MAP kinase p38 (Homo sapiens) (UniProt O15264+Q15759+Q16539+P53778); experiment: Inhibition of p38 (unknown origin); assay type: protein assay
Pyruvate kinase PKM [29] = biological target: T1, Pyruvate kinase PKM; experiment: Activation of PKM2 in human Huh7 cells assessed as formation of enzyme tetramers; assay type: cell-based; conditions: Huh-7
Target sequence in this assay (P14618 2-531 limits assumed): as above

[30] = biological target: Proto-oncogene tyrosine-protein kinase Src (Homo sapiens) (UniProt P12931); experiment: Inhibition of SRC (unknown origin)
[31] = biological target: Mitogen-activated protein kinase 1 (Homo sapiens) (UniProt P28482); experiment: Inhibition of MAPK1 (unknown origin)
[32] = biological target: Tyrosine-protein kinase ZAP-70 (Homo sapiens) (UniProt P43403); experiment: Inhibition of ZAP70 (unknown origin)
[33] = biological target: Adrenergic receptor alpha-1 (Homo sapiens) (UniProt P35348+P25100+P35368); experiment: Binding affinity to alpha-1 adrenergic receptor (unknown origin) by radioligand binding assay
[34] = biological target: D(1A) dopamine receptor (Homo sapiens) (UniProt P21728); experiment: Binding affinity to human dopamine D1 receptor by radioligand binding assay; in short: as §4
[35] = biological target: Serine/threonine-protein kinase PAK 4 (Homo sapiens) (UniProt O96013); experiment: Inhibition of PAK4 (unknown origin)
[36] = biological target: Ephrin type-A receptor 2 (Homo sapiens) (UniProt P29317); experiment: Inhibition of EPHA2 (unknown origin)
[37] = biological target: Hepatocyte growth factor receptor (Homo sapiens) (UniProt P08581); experiment: Inhibition of cMet (unknown origin)
[38] = biological target: 5-hydroxytryptamine receptor 2B (Homo sapiens) (UniProt P41595); experiment: Binding affinity to human 5-HT2B receptor by radioligand binding assay; in short: as §3
[39] = biological target: Vascular endothelial growth factor receptor 2 (Homo sapiens) (UniProt P35968); experiment: Inhibition of KDR (unknown origin)

Sodium-dependent noradrenaline transporter (Homo sapiens), sequence (P23975 whole entry): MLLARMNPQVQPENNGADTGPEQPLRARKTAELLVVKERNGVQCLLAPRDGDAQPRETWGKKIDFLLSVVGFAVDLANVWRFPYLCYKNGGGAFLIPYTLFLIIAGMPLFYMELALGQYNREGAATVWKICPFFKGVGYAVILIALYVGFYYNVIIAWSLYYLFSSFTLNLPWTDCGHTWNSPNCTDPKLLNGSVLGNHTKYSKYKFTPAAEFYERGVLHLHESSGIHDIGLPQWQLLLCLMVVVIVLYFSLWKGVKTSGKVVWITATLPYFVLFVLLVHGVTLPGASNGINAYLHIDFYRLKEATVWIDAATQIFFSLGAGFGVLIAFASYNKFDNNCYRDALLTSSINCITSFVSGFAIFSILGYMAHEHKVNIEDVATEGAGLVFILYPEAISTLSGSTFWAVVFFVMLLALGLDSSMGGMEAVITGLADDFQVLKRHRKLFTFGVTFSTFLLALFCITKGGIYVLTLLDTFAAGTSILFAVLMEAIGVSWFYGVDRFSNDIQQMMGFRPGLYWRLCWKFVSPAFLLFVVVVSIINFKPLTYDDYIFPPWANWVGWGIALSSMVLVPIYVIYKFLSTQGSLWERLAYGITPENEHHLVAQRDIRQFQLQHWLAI
Mitogen-activated protein kinase 1 (Homo sapiens), sequence (P28482 whole entry): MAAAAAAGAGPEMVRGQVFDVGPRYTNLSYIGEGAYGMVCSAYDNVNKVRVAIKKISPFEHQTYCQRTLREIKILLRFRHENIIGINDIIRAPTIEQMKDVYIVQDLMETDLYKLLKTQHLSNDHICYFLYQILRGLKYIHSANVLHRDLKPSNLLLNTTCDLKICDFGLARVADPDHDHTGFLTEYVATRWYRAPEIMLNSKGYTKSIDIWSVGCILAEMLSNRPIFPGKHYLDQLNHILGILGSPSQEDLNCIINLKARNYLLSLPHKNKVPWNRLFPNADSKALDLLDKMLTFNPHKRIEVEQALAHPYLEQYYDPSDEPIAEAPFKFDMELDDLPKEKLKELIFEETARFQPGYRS
Mu-type opioid receptor (Homo sapiens), sequence (P35372 whole entry): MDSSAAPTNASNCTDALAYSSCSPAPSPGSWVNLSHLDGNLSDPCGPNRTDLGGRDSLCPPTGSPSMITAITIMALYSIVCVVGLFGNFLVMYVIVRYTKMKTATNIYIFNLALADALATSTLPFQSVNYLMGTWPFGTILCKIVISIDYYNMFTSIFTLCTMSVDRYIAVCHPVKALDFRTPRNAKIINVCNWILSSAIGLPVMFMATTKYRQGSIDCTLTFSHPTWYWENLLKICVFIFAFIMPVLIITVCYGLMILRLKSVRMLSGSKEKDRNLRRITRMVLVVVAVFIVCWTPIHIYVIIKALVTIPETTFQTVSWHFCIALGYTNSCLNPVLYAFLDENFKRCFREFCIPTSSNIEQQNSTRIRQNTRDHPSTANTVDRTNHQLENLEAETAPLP
Serine/threonine-protein kinase PAK 4 (Homo sapiens), sequence (O96013 whole entry, looked up): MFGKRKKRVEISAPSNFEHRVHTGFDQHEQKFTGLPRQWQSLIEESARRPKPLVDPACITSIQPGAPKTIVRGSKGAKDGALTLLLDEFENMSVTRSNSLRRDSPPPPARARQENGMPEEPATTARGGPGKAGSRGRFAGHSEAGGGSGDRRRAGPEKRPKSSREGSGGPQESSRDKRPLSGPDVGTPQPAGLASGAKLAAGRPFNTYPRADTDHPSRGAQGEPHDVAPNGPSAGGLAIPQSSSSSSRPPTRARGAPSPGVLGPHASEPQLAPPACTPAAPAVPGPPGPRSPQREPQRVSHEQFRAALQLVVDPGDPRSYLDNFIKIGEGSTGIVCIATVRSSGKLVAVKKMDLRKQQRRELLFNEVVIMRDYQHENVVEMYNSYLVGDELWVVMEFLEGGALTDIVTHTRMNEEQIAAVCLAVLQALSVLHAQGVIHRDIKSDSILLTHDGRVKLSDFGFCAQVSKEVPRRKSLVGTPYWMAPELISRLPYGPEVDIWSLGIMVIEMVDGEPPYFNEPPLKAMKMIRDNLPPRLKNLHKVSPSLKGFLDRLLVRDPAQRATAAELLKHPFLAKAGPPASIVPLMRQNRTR
Insulin receptor (Homo sapiens), sequence (P06213 28-758 limits assumed): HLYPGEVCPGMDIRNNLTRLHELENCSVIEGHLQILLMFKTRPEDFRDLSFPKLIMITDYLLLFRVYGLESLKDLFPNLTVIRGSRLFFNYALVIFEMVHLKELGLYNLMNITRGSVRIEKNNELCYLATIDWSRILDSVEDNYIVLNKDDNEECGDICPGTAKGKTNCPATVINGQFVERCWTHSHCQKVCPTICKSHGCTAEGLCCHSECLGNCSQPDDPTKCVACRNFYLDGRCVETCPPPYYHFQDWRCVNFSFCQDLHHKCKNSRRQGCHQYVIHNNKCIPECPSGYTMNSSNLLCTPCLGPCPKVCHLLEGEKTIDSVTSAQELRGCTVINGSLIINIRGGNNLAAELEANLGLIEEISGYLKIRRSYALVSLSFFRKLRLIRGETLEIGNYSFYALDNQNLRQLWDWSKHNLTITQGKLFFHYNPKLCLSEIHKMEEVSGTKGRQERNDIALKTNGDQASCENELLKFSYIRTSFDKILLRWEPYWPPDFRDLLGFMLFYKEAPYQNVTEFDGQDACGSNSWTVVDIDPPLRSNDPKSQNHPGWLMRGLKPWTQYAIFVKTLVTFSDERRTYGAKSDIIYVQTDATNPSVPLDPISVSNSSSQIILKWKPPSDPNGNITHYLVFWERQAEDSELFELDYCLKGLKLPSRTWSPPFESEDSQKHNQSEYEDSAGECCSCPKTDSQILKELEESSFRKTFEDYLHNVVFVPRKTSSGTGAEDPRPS
Insulin receptor (Homo sapiens), sequence (P06213 763-1382 limits assumed): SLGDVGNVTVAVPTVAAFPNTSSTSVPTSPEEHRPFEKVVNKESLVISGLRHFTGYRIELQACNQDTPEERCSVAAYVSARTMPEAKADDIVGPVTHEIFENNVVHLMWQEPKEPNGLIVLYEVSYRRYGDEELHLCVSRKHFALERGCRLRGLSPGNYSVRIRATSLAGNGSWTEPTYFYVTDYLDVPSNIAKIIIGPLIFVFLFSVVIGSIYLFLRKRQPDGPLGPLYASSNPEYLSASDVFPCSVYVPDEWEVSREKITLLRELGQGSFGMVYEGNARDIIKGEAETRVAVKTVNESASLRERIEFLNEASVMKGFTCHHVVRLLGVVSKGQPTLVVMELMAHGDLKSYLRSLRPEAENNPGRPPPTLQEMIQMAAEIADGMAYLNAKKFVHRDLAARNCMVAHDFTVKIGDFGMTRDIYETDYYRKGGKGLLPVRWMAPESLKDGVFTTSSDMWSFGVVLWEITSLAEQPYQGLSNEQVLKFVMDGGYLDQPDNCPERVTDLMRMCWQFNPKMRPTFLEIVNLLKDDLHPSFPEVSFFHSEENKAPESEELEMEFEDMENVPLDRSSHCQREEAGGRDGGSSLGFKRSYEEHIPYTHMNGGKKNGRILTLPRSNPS
MAP kinase-activated protein kinase 2 (Homo sapiens), sequence (P49137 whole entry, looked up): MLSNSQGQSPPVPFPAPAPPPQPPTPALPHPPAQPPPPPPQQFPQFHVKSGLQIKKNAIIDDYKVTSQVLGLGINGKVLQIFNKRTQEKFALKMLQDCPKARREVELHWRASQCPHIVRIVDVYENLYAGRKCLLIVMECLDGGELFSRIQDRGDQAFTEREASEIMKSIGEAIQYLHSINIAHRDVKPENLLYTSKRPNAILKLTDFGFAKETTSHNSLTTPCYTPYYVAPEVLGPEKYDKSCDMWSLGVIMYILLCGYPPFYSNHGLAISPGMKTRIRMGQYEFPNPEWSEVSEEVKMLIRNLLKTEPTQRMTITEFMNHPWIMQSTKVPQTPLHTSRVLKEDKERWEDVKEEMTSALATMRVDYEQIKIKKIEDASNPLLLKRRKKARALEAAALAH
Proto-oncogene tyrosine-protein kinase Src (Homo sapiens), sequence (P12931 2-536 limits assumed): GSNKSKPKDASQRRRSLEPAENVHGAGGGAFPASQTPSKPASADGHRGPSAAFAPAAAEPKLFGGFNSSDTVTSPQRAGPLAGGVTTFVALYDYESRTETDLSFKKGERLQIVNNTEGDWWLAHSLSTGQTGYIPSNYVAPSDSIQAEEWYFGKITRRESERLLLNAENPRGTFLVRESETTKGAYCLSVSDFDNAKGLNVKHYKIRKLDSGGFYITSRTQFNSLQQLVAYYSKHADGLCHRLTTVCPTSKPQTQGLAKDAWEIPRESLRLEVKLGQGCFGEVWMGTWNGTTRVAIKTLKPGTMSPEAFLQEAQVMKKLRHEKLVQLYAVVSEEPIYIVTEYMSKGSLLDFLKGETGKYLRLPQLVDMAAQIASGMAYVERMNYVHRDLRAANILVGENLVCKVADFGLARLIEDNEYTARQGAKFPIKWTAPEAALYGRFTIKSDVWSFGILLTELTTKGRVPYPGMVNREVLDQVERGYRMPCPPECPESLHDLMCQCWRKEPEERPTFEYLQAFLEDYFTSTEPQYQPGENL

In the case of `Cc1cccc2nc(Cn3cnc4ccccc43)cc(=O)n12`, the inhibition [1] is reported as “inactive”, the inhibition [2] is reported as “inactive” and the Activity (Rattus norvegicus) is reported as “inactive”. The Activity (SNU-182) was “inactive”, the Activity (Pyruvate kinase PKM [3]) was 101% and the inhibition [4] was “inactive”. For the same compound, the inhibition [5] was “inactive”, the inhibition [6] was “inactive” and the inhibition [7] was “inactive”. The microsomal CLint [8] was less than 8 µL/min/mg, the inhibition [9] was “inactive” and the inhibition [10] was “inactive”. For the same compound, the Activity [11] was “inactive”, the inhibition [12] was “inactive” and the Activity (HuH-1 (human)) was “inactive”. For the same compound, the inhibition [13] was “inactive”, the Papp A→B [14] was 20.5 ×10⁻⁶ cm/s and the Activity [15] was “inactive”. For the same compound, the inhibition [16] was “inactive”, the inhibition [17] was “inactive” and the EC50 (Pyruvate kinase PKM [18]) was 70 nM. For the same compound, the Activity [19] was “inactive”, the inhibition [20] was “inactive” and the Activity [21] was “inactive”. For the same compound, the inhibition at 10 µM (HT-29) was 2.83%, the inhibition [22] was “inactive” and the inhibition [23] was “inactive”. The Activity (SNU-449) was “inactive”, the Activity [24] was “inactive” and the Activity [25] was “inactive”. For the same compound, the Activity (Pyruvate kinase PKM [26]) was 109%, the solubility kinetic [27] was 178 µM (≈ 51.7 µg/mL) and the inhibition [28] was “inactive”. For the same compound, the Activity (Pyruvate kinase PKM [29]) was “Active”, the inhibition [30] was “inactive” and the inhibition [31] was “inactive”. For the same compound, the inhibition [32] was “inactive”, the Activity [33] was “inactive” and the Activity [34] was “inactive”. The inhibition [35] was “inactive”, the inhibition [36] was “inactive” and the inhibition [37] was “inactive”. For the same compound, the Activity [38] was “inactive” and the inhibition [39] was “inactive”.
